Source: the RNAGym collection of RNA variant scans (doi:10.1002/anie.201605470)

B1: Osa-1-4 twister ribozyme (parent)
chain: CCGCCUAACACUGCCAAUGCCGGUCCCAAGCCCGGAUAAAAGUGGAGGGGGCGG

Variants of: B1
Test: self-cleavage, relative activity (ratio to wild type); higher = more cleavage; co-transcriptional
Summary of the method: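 The 48 positions downstream of the cleavage site in a 54-nucleotide Oryza sativa twister ribozyme template were synthesised at 97 % wild-type base and 1 % of each other base. The template was transcribed in vitro at 37 °C for 2 h, with self-cleavage allowed during transcription. Reads with or without upstream sequence after deep sequencing marked cleavage status, and relative activity is fraction cleaved normalised to wild type.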
For CCGCCUAACACUGCCACUGCCGGUCCCAAGCCCGGAUAAAAGCGGAGGGGGCGG [A17C U43C], the self-cleavage was 0.58.
Variant CCGCCUAACACUGCCACUGCCGGUCCCAAGCCCGGAUAAAAGGGGAGGGGGCGG [A17C U43G] has a self-cleavage of 0.26.
For CCGCCUAACACUGCCACUGCCGGUCCCAAGCCCGGAUAAAAGAGGAGGGGGCGG [A17C U43A], the self-cleavage was 0.64.
For CCGCCUAACACUGCCAGUGCCGGUCCCGAGCCCGGAUAAAAGUGGAGGGGGCGG [A17G A28G], the self-cleavage was 0.42.
Work on CCGCCUAACACUGCCAGUGCCGGUCCCCAGCCCGGAUAAAAGUGGAGGGGGCGG [A17G A28C] yielded a self-cleavage of 0.93.
For CCGCCUAACACUGCCAGUGCCGGUCCCUAGCCCGGAUAAAAGUGGAGGGGGCGG [A17G A28U], the self-cleavage was 0.87.
For CCGCCUAACACUGCCAGUGCCGGUCCCAGGCCCGGAUAAAAGUGGAGGGGGCGG [A17G A29G], the self-cleavage was 0.35.
CCGCCUAACACUGCCAGUGCCGGUCCCACGCCCGGAUAAAAGUGGAGGGGGCGG [A17G A29C] showed a self-cleavage of 0.07.
CCGCCUAACACUGCCAGUGCCGGUCCCAUGCCCGGAUAAAAGUGGAGGGGGCGG [A17G A29U] gave a self-cleavage of 0.27.
CCGCCUAACACUGCCAGUGCAGGUCCCAAGCCCGGAUAAAAGUGGAGGGGGCGG [A17G C21A] gave a self-cleavage of 0.8.
CCGCCUAACACUGCCAGUGCUGGUCCCAAGCCCGGAUAAAAGUGGAGGGGGCGG [A17G C21U] gave a self-cleavage of 0.98.
With CCGCCUAACACUGCCAGUGCGGGUCCCAAGCCCGGAUAAAAGUGGAGGGGGCGG [A17G C21G] the self-cleavage was 0.09.
CCGCCUAACACUGCCACUGCCGGUCCCAAGCCCGGAUAAAAGUGGAGGGGGCUG [A17C G53U] gave a self-cleavage of 0.36.
For CCGCCUAACACUGCCACUGCCGGUCCCAAGCCCGGAUAAAAGUGGAGGGGGCCG [A17C G53C], the self-cleavage was 0.1.
CCGCCUAACACUGCCACUGCCGGUCCCAAGCCCGGAUAAAAGUGGAGGGGGCAG [A17C G53A] gave a self-cleavage of 0.86.
In the case of CCGCCUAACACUGACAGUGCCGGUCCCAAGCCCGGAUAAAAGUGGAGGGGGCGG [A17G C14A], the self-cleavage is reported as 0.19.
With CCGCCUAACACUGGCAGUGCCGGUCCCAAGCCCGGAUAAAAGUGGAGGGGGCGG [A17G C14G] the self-cleavage was 0.29.
Variant CCGCCUAACACUGUCAGUGCCGGUCCCAAGCCCGGAUAAAAGUGGAGGGGGCGG [A17G C14U] has a self-cleavage of 0.69.
In the case of CCGCCUAACACUGCCAGUGCCGGUCCCAAGCCCGGAUAACAGUGGAGGGGGCGG [A17G A40C], the self-cleavage is reported as 0.09.
CCGCCUAACACUGCCAGUGCCGGUCCCAAGCCCGGAUAAGAGUGGAGGGGGCGG [A17G A40G] gave a self-cleavage of 0.89.
CCGCCUAACACUGCCAGUGCCGGUCCCAAGCCCGGAUAAUAGUGGAGGGGGCGG [A17G A40U] showed a self-cleavage of 0.83.
CCGCCUAAUACUGCCAGUGCCGGUCCCAAGCCCGGAUAAAAGUGGAGGGGGCGG [A17G C9U] gave a self-cleavage of 0.47.
For CCGCCUAAGACUGCCAGUGCCGGUCCCAAGCCCGGAUAAAAGUGGAGGGGGCGG [A17G C9G], the self-cleavage was 0.78.
Work on CCGCCUAAAACUGCCAGUGCCGGUCCCAAGCCCGGAUAAAAGUGGAGGGGGCGG [A17G C9A] yielded a self-cleavage of 0.33.
In the case of CCGCCUAACACUGCCACUGCCGGUCCCAAGCCCGGAUAAAAGUGGAGGGGCCGG [A17C G51C], the self-cleavage is reported as 0.13.
With CCGCCUAACACUGCCACUGCCGGUCCCAAGCCCGGAUAAAAGUGGAGGGGUCGG [A17C G51U] the self-cleavage was 0.22.
For CCGCCUAACACUGCCACUGCCGGUCCCAAGCCCGGAUAAAAGUGGAGGGGACGG [A17C G51A], the self-cleavage was 0.32.
With CCGCCUAACACUGCCAGUGCCGGUCCCAAGCCCGGAUAAAAGUGGGGGGGGCGG [A17G A46G] the self-cleavage was 0.07.
CCGCCUAACACUGCCAGUGCCGGUCCCAAGCCCGGAUAAAAGUGGUGGGGGCGG [A17G A46U] showed a self-cleavage of 0.09.
For CCGCCUAACACUGCCAGUGCCGGUCCCAAGCCCGGAUAAAAGUGGCGGGGGCGG [A17G A46C], the self-cleavage was 0.1.
Variant CCGCCUAACACUGCCACGGCCGGUCCCAAGCCCGGAUAAAAGUGGAGGGGGCGG [A17C U18G] has a self-cleavage of 0.79.
CCGCCUAACACUGCCACAGCCGGUCCCAAGCCCGGAUAAAAGUGGAGGGGGCGG [A17C U18A] gave a self-cleavage of 0.78.
Work on CCGCCUAACACUGCCACCGCCGGUCCCAAGCCCGGAUAAAAGUGGAGGGGGCGG [A17C U18C] yielded a self-cleavage of 0.57.
For CCGCCUAACACUGCCAGUGGCGGUCCCAAGCCCGGAUAAAAGUGGAGGGGGCGG [A17G C20G], the self-cleavage was 0.19.
For CCGCCUAACACUGCCAGUGUCGGUCCCAAGCCCGGAUAAAAGUGGAGGGGGCGG [A17G C20U], the self-cleavage was 0.97.
Work on CCGCCUAACACUGCCAGUGACGGUCCCAAGCCCGGAUAAAAGUGGAGGGGGCGG [A17G C20A] yielded a self-cleavage of 0.89.
Work on CCGCCUAACACUGCCAGUGCCGGUCCCAAGCCCGGAUAAAAGUGGAGGGGGCGG [A17G] yielded a self-cleavage of 0.97.
In the case of CCGCCUAACACUGCCACUGCCGGUCCCAAGCCCGGAUAAAAGUGGAGGGGGCGA [A17C G54A], the self-cleavage is reported as 0.9.
Variant CCGCCUAACACUGCCACUGCCGGUCCCAAGCCCGGAUAAAAGUGGAGGGGGCGC [A17C G54C] has a self-cleavage of 0.87.
For CCGCCUAACACUGCCACUGCCGGUCCCAAGCCCGGAUAAAAGUGGAGGGGGCGU [A17C G54U], the self-cleavage was 0.91.
CCGCCUAACACUGCCACUGCCGGUCCCAAGCCCGGAUAAAAGUGGAGCGGGCGG [A17C G48C] gave a self-cleavage of 0.03.
CCGCCUAACACUGCCACUGCCGGUCCCAAGCCCGGAUAAAAGUGGAGAGGGCGG [A17C G48A] gave a self-cleavage of 0.05.
CCGCCUAACACUGCCACUGCCGGUCCCAAGCCCGGAUAAAAGUGGAGUGGGCGG [A17C G48U] showed a self-cleavage of 0.03.
Work on CCGCCUAACACUGCCACUGCCGGUCCCAAGCCCGGAUAAAAGUGGAUGGGGCGG [A17C G47U] yielded a self-cleavage of 0.09.
For CCGCCUGACACUGCCAGUGCCGGUCCCAAGCCCGGAUAAAAGUGGAGGGGGCGG [A17G A7G], the self-cleavage was 0.49.
CCGCCUUACACUGCCAGUGCCGGUCCCAAGCCCGGAUAAAAGUGGAGGGGGCGG [A17G A7U] showed a self-cleavage of 0.1.
CCGCCUCACACUGCCAGUGCCGGUCCCAAGCCCGGAUAAAAGUGGAGGGGGCGG [A17G A7C] showed a self-cleavage of 0.08.
Variant CCGCCUAACACUGCCAGUGCCGGUCCCAAGCCCGGAUACAAGUGGAGGGGGCGG [A17G A39C] has a self-cleavage of 0.91.
